This note sets out measurements from publication PMC12219203 (Nature Communications, 2025).

The test system of one test is Tlr4-/- BMDMs. As to the kind of experiment: RNAseq of Tlr4-/- BMDMs. In kind it is cell-based, mouse. The settings on record: GM 8 mM, 24 h, n = 3. In short, it runs like this:
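BMDMs were differentiated 6 days from mouse bone marrow with GM-CSF or L929 supernatant at 800,000 cells/well, switched to serum-free IMDM and stimulated 24 h; MDP 0.4 mM was run alongside. Total RNA was extracted for RNAseq. Differentially expressed genes were called at p < 0.01 and logFC > 1 and plotted as mean heatmaps; n = 3.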

Test [1] deals with recombinant mTLR4 protein (Mus musculus, UniProt Q9QUK6). As to the kind of experiment: mTLR4 pulldown by immobilized GM-agarose beads. Type of test: binding. As to conditions: pre-incubation of mTLR4 with excess GM. In short, it runs like this:
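An azide-tagged test-compound probe (2.5 mM) was clicked onto alkyne agarose beads (1.2 mM ascorbate, 0.5 mM CuSO4, 0.5 mM THPTA, 4 °C, 3 h); control beads lacked probe. Beads were incubated overnight at 4 °C in water with recombinant mouse TLR4(26-638)-His6 (100 or 50 ng), optionally pre-incubated with free competitor. Flow-through, wash and boiled eluate were analysed by Coomassie-stained SDS-PAGE.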

Another test relates to THP-1 cells. As to the kind of experiment: Cytokine expression in THP-1 monocytes. As to conditions: GM 2-8 mM. In kind it is cell-based, human. In a few lines: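 THP-1 cells were kept in RPMI 1640 with 10% heat-inactivated FBS. They were seeded at 100,000 cells/well in half-serum medium and stimulated immediately, with MDP 0.4 mM as control. Total RNA was extracted and cytokine transcripts were measured by RT-qPCR; n = 4.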

For another test, the target named is mTLR4/mMD2 (K263A / wt) (Mus musculus, UniProt Q9JHF9+Q9QUK6, K263A). As to the kind of experiment: NF-κB SEAP in HEK-Blue Null1, mTLR4 K263A / mMD2 wt. As to conditions: GM 0.4, 0.2 mM, 24 h. Type of test: cell-based. In short, it runs like this:
(§1)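 Point mutants of mTLR4 or mMD2 were made by site-directed mutagenesis. HEK-Blue Null1 cells were co-transfected by lipofection for 16 h with 500 ng total of mTLR4 and Myc-tagged mMD2 plasmids (1:1); mock wells received lipofection reagent only. After a medium change the next day, cells were treated for 24 h. NF-κB SEAP was measured and normalised to water-treated samples; data are mean ± s.e.m., n = 3.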

Another test deals with WT BMDMs. The test is described as follows: Cytokine secretion by WT BMDMs. In kind it is cell-based, mouse. As to conditions: GM 4 mM, PB-resin, 24 h. In short, it runs like this:
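Bone-marrow macrophages were derived from female C57BL/6J mice (GM-CSF or L929 supernatant, 6 days) and moved to serum-free IMDM. They were given 4 mM test compound or 100 ng/mL LPS for 24 h, each either untreated or first neutralised with polymyxin B resin. Supernatants were cleared at 16,000 × g and TNF-α was measured by sandwich ELISA, with samples prediluted in 1% BSA/PBS when needed.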

For test [2], the system named is NF-κB signaling in RAW-Dual WT cells. The test is described as follows: RAW-Dual WT NF-κB reporter. In kind it is cell-based, mouse. As to conditions: 24 h. In short, it runs like this: (§2)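 RAW-Dual cells (WT or Tlr4-/-) were seeded at 100,000 cells/well in complete DMEM without selection antibiotics, 24 h before treatment. Test compounds were added for 24 h (n = 3). NF-κB-driven SEAP was read by mixing supernatant 1:4 with Quanti-Blue, incubating 6 h at 37 °C and measuring absorbance at 620 nm, blanked against water-treated wells.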

Test [3] relates to NF-κB p65 and MAPK p38 phosphorylation in Tlr4-/- BMDMs. The test is described as follows: Immunoblot of p65 and p38 phosphorylation in Tlr4-/- BMDMs. In kind it is cell-based, mouse. The settings on record: GM 5 mM. In short, it runs like this:
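Bone-marrow macrophages from WT or Tlr4-/- C57BL/6J mice were stimulated directly with 5 mM test compound or 500 ng/mL LPS. Cells were lysed in Tris/SDS/Triton buffer with protease and phosphatase inhibitors plus 10 mM DTT and boiled, then run on SDS-PAGE and transferred to PVDF. Blots were probed with rabbit antibodies to total or phospho-p65, total or phospho-p38 and GAPDH (1:1000, 4 °C overnight), then HRP anti-rabbit (1:5000).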

In test [4] the test system is NF-κB signaling in RAW-Dual Tlr4-/- cells. As to the kind of experiment: RAW-Dual Tlr4-/- NF-κB reporter. In kind it is cell-based, mouse. As to conditions: 24 h. In short, it runs like this:
as §2

The subject of a further test is RAW264.7 cells. As to the kind of experiment: Cytokine expression in RAW264.7 macrophages. In kind it is cell-based, mouse. As to conditions: GM 1-4 mM, M 4 mM, 24 h. In short, it runs like this:
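RAW264.7 cells were kept in high-glucose IMDM with HEPES, 5% heat-inactivated FBS and penicillin/streptomycin at 37 °C, 5% CO2. They were exposed to test compounds for 24 h (n = 4). Total RNA was extracted with a column kit, and TNF-α and IL-6 transcripts were quantified by RT-qPCR using the 2-ΔΔCt method, normalised to β-act.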

The subject of another test is Tlr4-/- C57BL/6 J mice. The test is described as follows: DSS-induced colitis model in Tlr4-/- mice. Type of test: in vivo, mouse. The settings on record: GM 10 mg/kg i.p. daily, 3% DSS. In short, it runs like this: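 Male SPF C57BL/6J mice aged 7–8 weeks, WT or Tlr4-/- (bred in house), were age-, weight- and sex-matched. They drank 3% (w/v) DSS water for 7 days and were then euthanised. Test compound (10 mg/kg) or PBS (5 mL/kg) was given i.p. daily from 2 days before DSS until the end. Body weight was recorded daily.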

For test [5], the system named is WT bone-marrow-derived macrophages (BMDMs). As to the kind of experiment: Cytokine gene expression in WT BMDMs. Type of test: cell-based, mouse. The settings on record: GM 2-8 mM, M 8 mM. In a few lines:
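Marrow was flushed from the femur and tibia of female SPF C57BL/6J mice and red cells were lysed (NH4Cl/KHCO3). Cells at 200,000 cells/mL were differentiated for 6 days in IMDM with 20 ng/mL GM-CSF or 10% L929 supernatant, then switched to serum-free IMDM. Test compounds were added for 24 h (n = 3). Cytokine transcripts were measured by RT-qPCR (2-ΔΔCt, normalised to β-act).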

The next test has as its target NOD1 (Homo sapiens, UniProt Q9Y239). The test is described as follows: HEK-Blue NOD1 SEAP reporter assay. As to conditions: GM, M 20 μM; 18 h. In kind it is cell-based. In a few lines: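 HEK-Blue hNod1 or hNod2 cells were seeded at 50,000 cells/well in DMEM/10% FBS without selection antibiotics and stimulated at once for 18 h (n = 3). Supernatant was mixed 1:4 with Quanti-Blue and incubated 6 h at 37 °C, and absorbance was read at 620 nm. Values were blanked against water-treated wells, and the respective parental Null cell readouts were subtracted.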
In general terms: In a reporter assay the amount or activity of a reporter protein is the signal.

Another test deals with mTLR4/mMD2 (Q339A / wt) (Mus musculus, UniProt Q9JHF9+Q9QUK6, Q339A). The test is described as follows: NF-κB SEAP in HEK-Blue Null1, mTLR4 Q339A / mMD2 wt. Type of test: cell-based. The settings on record: GM 0.4, 0.2 mM, 24 h. In a few lines: as §1
Chain of mTLR4/mMD2 (Q339A / wt) (Q9QUK6 26-835 Q339A): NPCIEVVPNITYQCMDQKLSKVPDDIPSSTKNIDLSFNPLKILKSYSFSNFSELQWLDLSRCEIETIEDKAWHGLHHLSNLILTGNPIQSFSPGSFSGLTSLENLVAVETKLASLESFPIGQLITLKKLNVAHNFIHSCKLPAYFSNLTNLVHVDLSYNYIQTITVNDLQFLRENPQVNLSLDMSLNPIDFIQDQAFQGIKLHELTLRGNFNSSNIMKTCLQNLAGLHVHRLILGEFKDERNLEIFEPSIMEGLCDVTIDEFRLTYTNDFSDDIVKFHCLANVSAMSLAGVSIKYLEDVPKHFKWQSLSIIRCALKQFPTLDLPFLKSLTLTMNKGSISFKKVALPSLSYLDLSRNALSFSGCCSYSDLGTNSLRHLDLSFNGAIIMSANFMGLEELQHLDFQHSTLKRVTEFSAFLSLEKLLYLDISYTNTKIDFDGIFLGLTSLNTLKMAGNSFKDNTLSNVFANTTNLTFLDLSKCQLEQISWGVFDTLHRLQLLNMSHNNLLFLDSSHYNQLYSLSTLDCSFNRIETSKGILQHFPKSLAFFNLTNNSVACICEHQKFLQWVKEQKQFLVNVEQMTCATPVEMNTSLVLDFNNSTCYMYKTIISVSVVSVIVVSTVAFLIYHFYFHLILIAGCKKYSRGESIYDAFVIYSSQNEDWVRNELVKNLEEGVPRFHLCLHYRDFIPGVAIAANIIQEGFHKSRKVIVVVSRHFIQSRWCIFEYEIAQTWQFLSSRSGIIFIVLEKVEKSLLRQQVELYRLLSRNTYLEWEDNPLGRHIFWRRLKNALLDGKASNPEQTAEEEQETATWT
Chain of mTLR4/mMD2 (Q339A / wt) (Q9JHF9 19-160): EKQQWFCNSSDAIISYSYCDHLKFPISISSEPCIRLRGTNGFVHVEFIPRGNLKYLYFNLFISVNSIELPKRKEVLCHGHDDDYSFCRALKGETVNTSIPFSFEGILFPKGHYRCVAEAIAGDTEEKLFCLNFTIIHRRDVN

Chain of mTLR4/mMD2 (K263A / wt) (Q9QUK6 26-835 K263A): as the sequence (Q9QUK6 26-835 Q339A) above, with K238A, A314Q counted along it
Chain of mTLR4/mMD2 (K263A / wt) (Q9JHF9 19-160): as the sequence (Q9JHF9 19-160) above
Chain of NOD1 (Q9Y239 whole entry): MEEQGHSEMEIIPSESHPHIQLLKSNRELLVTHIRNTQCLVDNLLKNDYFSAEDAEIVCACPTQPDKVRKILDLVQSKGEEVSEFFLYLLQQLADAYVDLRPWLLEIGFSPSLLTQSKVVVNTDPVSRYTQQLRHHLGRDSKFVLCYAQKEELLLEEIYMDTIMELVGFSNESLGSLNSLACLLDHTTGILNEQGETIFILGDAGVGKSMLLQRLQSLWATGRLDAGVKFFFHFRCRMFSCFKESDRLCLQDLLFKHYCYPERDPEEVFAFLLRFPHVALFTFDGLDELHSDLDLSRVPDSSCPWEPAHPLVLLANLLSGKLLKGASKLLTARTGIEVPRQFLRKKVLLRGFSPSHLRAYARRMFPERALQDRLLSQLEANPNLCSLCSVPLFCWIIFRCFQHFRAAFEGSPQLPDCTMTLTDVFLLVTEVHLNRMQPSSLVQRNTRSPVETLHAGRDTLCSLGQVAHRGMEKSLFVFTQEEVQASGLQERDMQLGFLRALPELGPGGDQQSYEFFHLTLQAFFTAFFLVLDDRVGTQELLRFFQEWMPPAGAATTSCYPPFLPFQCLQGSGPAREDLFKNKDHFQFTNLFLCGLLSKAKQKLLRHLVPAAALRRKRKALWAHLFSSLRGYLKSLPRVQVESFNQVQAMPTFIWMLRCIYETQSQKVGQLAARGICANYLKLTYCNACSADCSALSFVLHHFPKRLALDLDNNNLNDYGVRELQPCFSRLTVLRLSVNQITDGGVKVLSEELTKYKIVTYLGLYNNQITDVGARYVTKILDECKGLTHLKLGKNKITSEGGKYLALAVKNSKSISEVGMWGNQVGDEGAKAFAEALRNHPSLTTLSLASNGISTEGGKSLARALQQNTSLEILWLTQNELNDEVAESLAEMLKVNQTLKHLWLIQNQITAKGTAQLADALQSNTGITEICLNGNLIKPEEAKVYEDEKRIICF
Chain of recombinant mTLR4 protein (Q9QUK6 26-638): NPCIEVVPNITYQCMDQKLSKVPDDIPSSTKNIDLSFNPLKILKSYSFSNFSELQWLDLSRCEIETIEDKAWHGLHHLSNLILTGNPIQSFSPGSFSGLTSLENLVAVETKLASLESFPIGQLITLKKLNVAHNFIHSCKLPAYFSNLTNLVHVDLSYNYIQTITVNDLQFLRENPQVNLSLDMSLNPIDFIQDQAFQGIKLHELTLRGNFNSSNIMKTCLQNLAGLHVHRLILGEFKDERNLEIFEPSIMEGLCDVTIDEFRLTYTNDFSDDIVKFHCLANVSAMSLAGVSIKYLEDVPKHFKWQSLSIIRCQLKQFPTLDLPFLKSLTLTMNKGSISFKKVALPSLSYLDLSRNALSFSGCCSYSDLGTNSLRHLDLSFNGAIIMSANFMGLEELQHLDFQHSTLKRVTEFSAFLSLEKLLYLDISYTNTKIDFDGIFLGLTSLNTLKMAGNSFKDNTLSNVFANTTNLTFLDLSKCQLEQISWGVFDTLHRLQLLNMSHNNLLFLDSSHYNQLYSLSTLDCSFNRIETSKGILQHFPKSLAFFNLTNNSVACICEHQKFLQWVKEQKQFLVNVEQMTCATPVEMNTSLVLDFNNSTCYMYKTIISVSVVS

For `CC(=O)N[C@H]1[C@H](O[C@H]2[C@H](O[C@H](C)C(=O)O)[C@@H](NC(C)=O)C(O)O[C@@H]2CO)O[C@H](CO)[C@@H](O)[C@@H]1O` (stereo partly drawn) [GM, N-acetylglucosamine-β−1,4-N-acetylmuramic acid], in the test with Tlr4-/- BMDMs, the “Cytokine and chemokine genes by RNAseq, Tlr4-/- BMDMs” value is on record as “fails to induce the expression of these genes”. The “Competition of mTLR4 binding to GM-1-resin by excess free ligand” value in test [1] is recorded as “dose-dependent decrease in the amount of mTLR4 bound to GM-1-resin”. Also, the “Immuno-stimulatory activity in THP-1 (in words)” value in the test on THP-1 cells was “dose-dependent immuno-stimulatory activity”. Further, the “Effect of mutation mTLR4_K263 on NF-κB activity (in words)” value on mTLR4/mMD2 (K263A / wt) is “abolished GM-triggered NF-κB activity”. Also, in the test with WT BMDMs, the “TNF-α induction in BMDMs after polymyxin B neutralization (in words)” value is “unaffected by polymyxin B neutralization”. Further, the “NF-κB signaling in RAW-Dual WT cells (in words)” value in test [2] is “dose-dependent activation of both NF-κB and IRF signaling”. In test [3], the “p65 and p38 phosphorylation in Tlr4-/- BMDMs” value was “absence of p65 and p38 phosphorylation”. In addition, the “NF-κB signaling in RAW-Dual Tlr4-/- cells (in words)” value in test [4] was “minimal activity”. In addition, the “Immuno-stimulatory activity (TNF-α, IL-6) in RAW264.7 (in words)” value in the test with RAW264.7 cells is “dose-dependent immuno-stimulatory activity”. Also, the “DSS-induced colitis in Tlr4-/- mice: weight loss and colonic shortening” value in the test with Tlr4-/- C57BL/6 J mice is “failed to prevent weight loss and colonic shortening”. Moreover, the “Cytoprotective responses in colitis Tlr4-/- mice” value with Tlr4-/- C57BL/6 J mice (RT-qPCR) is recorded as “No upregulation of cytoprotective responses”. Also, the “Immuno-stimulatory activity (TNF-α, IL-6) in BMDMs (in words)” value in test [5] is recorded as “dose-dependent immuno-stimulatory activity”. Also, the “NOD1 activation in HEK-Blue reporter cells (in words)” value at NOD1 is recorded as “unable to activate NOD1/2”. Further, on mTLR4/mMD2 (Q339A / wt), the “Effect of mutation mTLR4 Q339 on NF-κB activity (in words)” value is on record as “abolished GM-triggered NF-κB activity”.
